Article PMC4371781 (Biochemistry, 2015)
Where a SMILES comes first, the peptide text is derived from it. Primed or numbered codes have the meaning given here. The star is where a group is joined. FITC = O=C1OC2(c3ccc(O)cc3Oc3cc(O)ccc32)c2ccc(NC(=S)*)cc21; FITC′ = fluorescein; Ahx = NCCCCCC(=O)O

Assays:
[1] = target: T1, RbAB (pocket domain of Rb) (Homo sapiens, UniProt P06400, A635F/DEL582-633/S634E); assay: Competition-based ITC; type: binding
T1 sequence (P06400 with tags, fused parts or gaps DEL582-633/S634E/A635F limits assumed): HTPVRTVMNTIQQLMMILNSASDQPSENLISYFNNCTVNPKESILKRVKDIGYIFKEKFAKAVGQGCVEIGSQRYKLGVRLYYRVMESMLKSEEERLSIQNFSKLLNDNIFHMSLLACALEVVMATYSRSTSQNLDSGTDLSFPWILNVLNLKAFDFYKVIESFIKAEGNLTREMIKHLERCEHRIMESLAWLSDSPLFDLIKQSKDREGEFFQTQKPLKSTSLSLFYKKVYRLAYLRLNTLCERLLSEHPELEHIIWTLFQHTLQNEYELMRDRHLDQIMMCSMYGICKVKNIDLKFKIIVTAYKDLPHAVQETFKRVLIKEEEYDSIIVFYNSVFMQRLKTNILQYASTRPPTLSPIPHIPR
Method in brief: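 RbAB (Rb residues 372–581 and 636–787 joined by an EF linker, GS N-terminus) was expressed as a GST fusion in E. coli and thrombin-cleaved. At 25 °C in 20 mM Tris pH 7.5, 140 mM NaCl and 2 mM β-mercaptoethanol, the RIZ 297–341 fragment (1154 or 984 μM) was titrated into RbAB (20 or 9 μM). RbAB was pre-mixed with excess competitor: 650 μM FITC-RIZ(254–267) or 459 μM RIZ 197–269 fragment. Kd was derived from the apparent association constant with a competition equation.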

[2] = target: T1, RbAB (pocket domain of Rb); assay: Fluorescence anisotropy, direct binding assay
Method in brief: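 Assays ran in PBS pH 7.5 with 2.5 mM DTT. Labelled peptide was held constant while RbAB was varied: 0.33 μM FITC-RIZ(254–267) at 25 °C, or 0.40 μM FITC-RIZ(309–319) at 20 °C. FITC was attached at the N-terminus via an aminohexanoyl spacer, with amidated C-termini. TCSPC steady-state anisotropy was corrected with a bound/free quantum-yield ratio (0.65 μM peptide ± 32.5 μM RbAB). Kd was fitted by nonlinear least squares with 95% confidence intervals.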

[3] = target: T1, RbAB (pocket domain of Rb); assay: NMR-monitored titration, 1H–15N HSQC of 15N-labeled RIZ constructs with RbAB; type: binding; details: for residues most affected by RbAB binding (loss of HSQC peak volume): 1H–15N HSQC, PBS pH 7.5, 2.5 mM DTT, 25 °C
[4] = target: HDAC1 LXCXE-like sequence LXCXE-like sequence (Homo sapiens) (UniProt Q13547); details: cited from earlier work
FITC-RIZ(254-267) = target: T2, FITC-RIZ(254-267) (human); assay: fluorescence polarisation
T2 peptide: {FITC′-Ahx}-ERLEAAACEVNDLG-NH2

FITC-RIZ(309-319) = target: T3, FITC-RIZ(309-319) (human, SMILES …); assay: fluorescence polarisation
T3 peptide: {FITC-Ahx}-EIRCDEKPEDL-NH2

[5] = target: T4, AR-N (N-terminal part of the acidic region of RIZ, residues 197-269) (human, UniProt Q13029 197-269); assay: fluorescence polarisation
T4 sequence: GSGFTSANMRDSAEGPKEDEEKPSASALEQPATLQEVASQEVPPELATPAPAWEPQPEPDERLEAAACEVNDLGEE

[6] = target: T4, AR-N (N-terminal part of the acidic …); assay: ITC
[7] = target: T1, RbAB (pocket domain of Rb); assay: Isothermal titration calorimetry, direct binding of RbAB
Method in brief: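 RbAB (GST-fusion from E. coli, thrombin-cleaved) was injected stepwise into the cell at 25 °C in 20 mM Tris pH 7.5, 140 mM NaCl and 2 mM β-mercaptoethanol. Titrations were 486 μM RbAB into 28 μM full acidic region (AR), and 524 μM RbAB into 39 μM RIZ 197–269 or 48 μM RIZ 297–341 fragment. Heats of binding were recorded and fitted to a single-binding-site model.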

[8] = NMR structural characterization of AR; type: physicochemical
[9] = from 13Cα, 13Cβ, 1Hα chemical shifts, PBS pH 7.5, 25 °C

Molecule `CC(C)C[C@H](NC(=O)[C@H](CC(=O)O)NC(=O)[C@H](CC(N)=O)NC(=O)[C@@H](NC(=O)[C@H](CCC(=O)O)NC(=O)[C@H](CS)NC(=O)[C@H](C)NC(=O)[C@H](C)NC(=O)[C@H](C)NC(=O)[C@H](CCC(=O)O)NC(=O)[C@H](CC(C)C)NC(=O)[C@H](CCCNC(=N)N)NC(=O)[C@H](CCC(=O)O)NC(=O)CCCCCNC(=S)Nc1ccc2c(c1)C(=O)OC21c2ccc(O)cc2Oc2cc(O)ccc21)C(C)C)C(=O)NCC(N)=O` [FITC-RIZ(254–267)] ({FITC-Ahx}-ERLEAAACEVNDLG-NH2) has a Kd [1] of 70 ± 10 µM and a Kd [2] of ~170 µM.

In the case of `CC[C@H](C)[C@H](NC(=O)[C@H](CCC(=O)O)NC(=O)CCCCCNC(=S)Nc1ccc2c(c1)C(=O)OC21c2ccc(O)cc2Oc2cc(O)ccc21)C(=O)N[C@@H](CCCNC(=N)N)C(=O)N[C@@H](CS)C(=O)N[C@@H](CC(=O)O)C(=O)N[C@@H](CCC(=O)O)C(=O)N[C@@H](CCCCN)C(=O)N1CCC[C@H]1C(=O)N[C@@H](CCC(=O)O)C(=O)N[C@@H](CC(=O)O)C(=O)N[C@@H](CC(C)C)C(N)=O` [FITC-RIZ(309–319)] ({FITC-Ahx}-EIRCDEKPEDL-NH2), the Kd [2] is reported as ~0.36 µM.

In the case of “EIRCDEKPEDL [peptide containing the IRCDE motif]”, the “effect of competitor peptide on AR signals in presence of RbAB” value ([3]; 86 μM 15N-labeled AR, ~2-fold molar excess RbAB, 34-fold molar excess of RIZ(309–319) peptide, PBS pH 7.5, 25 °C) is reported as “the intensity of all AR signals was restored”.

For “Rb pocket domain pocket domain (from UniProt P06400)”, the Kd [4] is given as 10 µM.

B1: RbAB (pocket domain of the retinoblastoma protein, cyclin boxes A and B joined by a two-residue linker) (domain or fragment, human)
chain: GSHTPVRTVMNTIQQLMMILNSASDQPSENLISYFNNCTVNPKESILKRVKDIGYIFKEKFAKAVGQGCVEIGSQRYKLGVRLYYRVMESMLKSEEERLSIQNFSKLLNDNIFHMSLLACALEVVMATYSRSTSQNLDSGTDLSFPWILNVLNLKAFDFYKVIESFIKAEGNLTREMIKHLERCEHRIMESLAWLSDSPLFDLIKQSKDREGEFFQTQKPLKSTSLSLFYKKVYRLAYLRLNTLCERLLSEHPELEHIIWTLFQHTLQNEYELMRDRHLDQIMMCSMYGICKVKNIDLKFKIIVTAYKDLPHAVQETFKRVLIKEEEYDSIIVFYNSVFMQRLKTNILQYASTRPPTLSPIPHIPR
Molecule B1 has a Kd (FITC-RIZ(254-267)) of 170 µM, a Kd (FITC-RIZ(309-319)) of 360 nM and a Kd [5] of 90 µM. The Kd [6] was 45 ± 20 µM.

B2: AR: recombinant AR protein, residues 197–341 of human RIZ (FTSA⋯TPAM) preceded by four extraneous amino acids (GSPE) (protein)
chain: GSPEFTSANMRDSAEGPKEDEEKPSASALEQPATLQEVASQEVPPELATPAPAWEPQPEPDERLEAAACEVNDLGEEEEEEEEEDEEEEEDDDDDELEDEGEEEASMPNENSVKEPEIRCDEKPEDLLEEPKTTSEETLEDCSEVTPAM
modifications: left off: GST, end not stated, cleaved
With B2 the “affinity for pocket domain of Rb (in words)” value ([7]; purified components, ITC and fluorescence anisotropy) was “submicromolar affinity”, the “residues most affected by RbAB binding (loss of HSQC peak volume)” value [3] was “Residues 306–322 ([…]) were the most affected by RbAB binding” and the “exchange between free and bound forms with RbAB” value ([3]; 15N-labeled AR, increasing RbAB, PBS pH 7.5, 25 °C) was “consistent with exchange between the free and bound forms on an intermediate time scale”. For the same molecule, the “specificity of binding to RbAB” value ([3]; displacement by large excess of peptide containing IRCDE motif) was “AR binding to RbAB is specific”, the “structural state in solution” value ([8]; NMR, PBS pH 7.5, 2.5 mM DTT, 25 °C) was “consistent with AR being intrinsically disordered” and the “SSP scores: virtually no residues higher than” value [8, 9] was ≤ 0.2. For the same molecule, the “SSP scores: virtually no residues lower than” value [8, 9] was ≥ −0.2.

B3: AR-N: recombinant protein, residues 197–269 (FTSA⋯LGEE) of RIZ preceded by three extraneous amino acids (GSG) (protein)
chain: GSGFTSANMRDSAEGPKEDEEKPSASALEQPATLQEVASQEVPPELATPAPAWEPQPEPDERLEAAACEVNDLGEE
modifications: left off: GST, N-terminal, cleaved
With B3 the “heat/enthalpy of binding to RbAB (in words)” value ([7]; ITC, 25 °C, Tris pH 7.5) was “little or no heat is released” and the “residues most affected by RbAB binding (loss of HSQC peak volume)” value [3] was “Residues 255–267 in AR-N”.
